Data: ChEMBL document CHEMBL1146470, “Highly hydroxylated triterpenes from Salvia kronenburgii” (J Nat Prod, 2004)
Values after ≈ are worked out from the molar mass of the structure shown.

How the values were obtained:
A2780 = assay: Cytotoxicity against human A2780 cells; assay type: functional, cell-based
Method in brief: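 Run on the human ovarian cancer line A2780 by a previously described protocol, with actinomycin D at 2 μg/mL as the positive control.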

SF-268 = assay: Cytotoxicity against human SF268 cells; assay type: functional
T47D = assay: Cytotoxicity against human T47D cells; assay type: functional
Method in brief: (§1)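 NCI 60-cell-line panel screen over a 5-log dose range; growth inhibition expressed as log GI50. Preceded by an NCI one-dose primary screen on three lines (H460, MCF7, SF-268) reported as growth percentages.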

EKVX = assay: Cytotoxicity against human EKVX cells; assay type: functional; method in brief: as §1
RXF 393 = assay: Cytotoxicity against human RXF393 cells; assay type: functional; method in brief: as §1
NCI-H460 = assay: Cytotoxicity against human H460 cells; assay type: functional
MCF7 = assay: Cytotoxicity against human MCF7 cells; assay type: functional

SMILES	IC50 (A2780)	other results
CC1(C)CC[C@]2(C)CC[C@]3(C)C(=C[C@@H](O)[C@@H]4[C@@]5(C)[C@H](O)[C@@H](O)[C@H](O)C(C)(C)[C@@H]5CC[C@]43C)[C@@H]2C1	27.9 µg/mL (≈ 58.8 µM)	–
CC(=O)O[C@H]1[C@H](O)[C@@H](O)[C@]2(C)C3=CC=C4[C@@H]5CC(C)(C)CC[C@]5(C)CC[C@@]4(C)[C@]3(C)CC[C@H]2C1(C)C	36.9 µg/mL (≈ 74 µM)	–
CC(=O)O[C@@H]1C[C@@]2(C)C(=CC[C@]3(C)[C@@H]2[C@H](O)C=C2[C@@H]4[C@@H](C)[C@H](C)CC[C@]4(C)CC[C@]23C)C(C)(C)[C@H]1O	34.2 µg/mL (≈ 68.6 µM)	–
CC(=O)O[C@H]1[C@H](O)[C@@H](O)[C@]2(C)[C@H]3[C@H](O)C=C4[C@@H]5CC(C)(C)CC[C@]5(C)CC[C@@]4(C)[C@]3(C)CC[C@H]2C1(C)C	38.5 µg/mL (≈ 74.5 µM)	–
CC(=O)O[C@H]1[C@H](O)C[C@]2(C)C3=CC=C4[C@@H]5[C@@H](C)[C@@](C)(O)CC[C@]5(C)CC[C@@]4(C)[C@]3(C)CC[C@H]2C1(C)C	33.3 µg/mL (≈ 66.8 µM)	–
CC(=O)O[C@H]1[C@H](O)[C@@H](O)[C@]2(C)[C@H]3C(=O)C=C4[C@@H]5[C@@H](C)[C@H](C)CC[C@]5(C)CC[C@@]4(C)[C@]3(C)CC[C@H]2C1(C)C	26 µg/mL (≈ 50.5 µM)	–
C[C@H]1[C@H](C)CC[C@]2(C)CC[C@]3(C)C(=C[C@@H](O)[C@@H]4[C@@]5(C)[C@H](O)[C@@H](O)[C@H](O)C(C)(C)[C@@H]5CC[C@]43C)[C@H]12	27.7 µg/mL (≈ 58.3 µM)	Activity (SF-268): 18%; GI50 (T47D): 18.6 µM; GI50 (EKVX): 0.0219 µM; GI50 (RXF 393): 0.363 µM; Activity (NCI-H460): -45%; Activity (MCF7): -25%
CC(=O)O[C@H]1[C@H](O)[C@@H](O)[C@]2(C)[C@H]3[C@H](O)C=C4[C@@H]5[C@@H](C)[C@H](C)CC[C@]5(C)CC[C@@]4(C)[C@]3(C)CC[C@H]2C1(C)C	32.5 µg/mL (≈ 62.9 µM)	–
CC(=O)O[C@H]1[C@H](O)[C@@H](O)[C@]2(C)C3=CC=C4[C@@H]5[C@@H](C)[C@H](C)CC[C@]5(C)CC[C@@]4(C)[C@]3(C)CC[C@H]2C1(C)C	37.5 µg/mL (≈ 75.2 µM)	–
CC1(C)C[C@H]2C3=C[C@@H](O)[C@@H]4[C@@]5(C)CC[C@H](O)C(C)(C)[C@@H]5CC[C@@]4(C)[C@@]3(C)CC[C@@]2(C)C[C@H]1O [SALVINEMOROL]	8.6 µg/mL (≈ 18.7 µM)	–
C[C@H]1[C@H](C)[C@H]2C3=C[C@@H](O)[C@@H]4[C@@]5(C)CC[C@H](O)C(C)(C)[C@@H]5CC[C@@]4(C)[C@]3(C)CC[C@@]2(C)C[C@H]1O [SALVISTAMINEOL]	21 µg/mL (≈ 45.8 µM)	–
